Assay results reported in ChEMBL document CHEMBL1137020, “Role of the rapA gene in controlling antibiotic resistance of Escherichia coli biofilms” (2007).
In brackets after ≈: the same amount, converted by molar mass. Activity calls are given as the source filed them.

How the values were obtained:
Escherichia coli [1] = experiment: Antimicrobial activity against Escherichia coli isolate AMG1 24 hrs biofilms at 0.03 ug/ml to 0.12 ug/ml after 24 hrs by microtiter plate count method; format: functional, organism-based
In short: (§1)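 Microtiter plate biofilms grown 24 h, then exposed 24 h to a range of norfloxacin concentrations. Survival counted as CFU and expressed as percent of 10^8 CFU/ml for each strain.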

Escherichia coli [2] = experiment: Antimicrobial activity against Escherichia coli isolate AMG1 24 hrs biofilms after 24 hrs relative to control; format: functional; in short: as §1
Escherichia coli [3] = experiment: Antimicrobial activity against kanamycin-resistant Escherichia coli U6 deltayhcQ mutant 24 hrs biofilms at 350 ug/ml after 1 hr by microtiter plate count method; format: functional
In short: (§2)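 Biofilms grown 24 h in microtiter plate wells, then exposed to penicillin G at 350 μg/ml for 1 h. Viability by plate count (CFU) against untreated controls. At least three independent determinations, mean ±1 SD. Strain differences tested by Student's two-tailed t test.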

Escherichia coli [4] = experiment: Antimicrobial activity against tetracycline-resistant Escherichia coli U1 rapA mutant 24 hrs biofilms assessed as viability at 350 ug/ml after 1 hr by microtiter plate count method; format: functional; in short: as §2
Escherichia coli [5] = experiment: Antimicrobial activity against kanamycin-resistant Escherichia coli K-12 M1 W3110 deltarapA mutant flow cell-generated 24 hrs biofilms at 350 ug/ml after 1 hr using BacLight staining by CSLM; format: functional
In short: (§3)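 Biofilms grown 24 h in Plexiglas flow cells on M9-Casamino Acid medium under flow. Penicillin G 350 μg/ml in flowing medium for 1 h; controls kept on medium alone. LIVE/DEAD BacLight (Syto9/propidium iodide) injected, flow halted 5 min, then rinsed. CSLM images thresholded. Survival taken as green/(red+green) fluorescence relative to untreated controls.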

Escherichia coli [6] = experiment: Antimicrobial activity against tetracycline-resistant Escherichia coli U1 rapA mutant nylon membrane cultivated 24 hrs biofilms at 350 ug/ml after 1 hr; format: functional
In short: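 Nylon membranes (1×1 cm) in LB inoculated at OD600 0.1 and grown 24 h at 37°C. Medium replaced with LB ± penicillin G 350 μg/ml for 1 h. Membranes rinsed and vortexed 2 min in M9 salts, then diluted and plated in quadruplicate on LB agar for CFU.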

Escherichia coli [7] = experiment: Antimicrobial activity against wild type Escherichia coli K-12 24 hrs biolflim at 350 ug/ml after 1 hr by microtiter plate count method; format: functional, organism-based
In short: (§4)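 Biofilms were grown 24 h in microtiter plate wells and exposed to penicillin G at 350 μg/ml for 1 h. Viability was counted by CFU plating and compared with untreated control biofilms grown identically. Values are averages of at least three independent determinations ±1 standard deviation. Strain differences were tested by two-tailed Student's t test.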

Escherichia coli [8] = experiment: Antimicrobial activity against wild type Escherichia coli isolate AMG1 grown as planktonic cells after 24 hrs by spectrophotometric method; format: functional; conditions: AMG1, 24 h
In short: (§5)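 Wells with 100 and 200 μl LB inoculated to OD600 0.06 and grown 24 h at 37°C without shaking. Medium then replaced with LB containing penicillin G (0–250 μg/ml) for 24 h, and growth read by OD. MIC for planktonic cells and MICadh for biofilm taken as the concentration giving 50% growth reduction versus unexposed control. Biofilm contribution derived from the 100/200 μl OD relation.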

Escherichia coli [9] = experiment: Antimicrobial activity against Escherichia coli isolate AMG1 24 hrs biofilms at 350 ug/ml after 1 hr by microtiter plate count method; format: functional; in short: as §4
Escherichia coli [10] = experiment: Antimicrobial activity against kanamycin-resistant Escherichia coli K-12 M1 W3110 deltarapA mutant 24 hrs biolflim at 350 ug/ml after 1 hr by microtiter plate count method; format: functional, organism-based; in short: as §2
Escherichia coli [11] = experiment: Antimicrobial activity against kanamycin-resistant Escherichia coli K-12 M2 W3110 deltayhcQ mutant 24 hrs biolflim at 350 ug/ml after 1 hr using BacLight staining; format: functional; in short: as §3
Escherichia coli [12] = experiment: Antimicrobial activity against Escherichia coli AMG1 isolate 24 hrs flow cell-generated biofilms using BacLight staining by CSLM; format: functional, organism-based
In short: (§6)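 Penicillin G 350 μg/ml was given in flowing medium for 1 h, with controls kept on antibiotic-free flow. LIVE/DEAD BacLight was stopped in place for 5 min and then rinsed. CSLM green/(red+green) integrated intensity, thresholded, gave percent survival versus untreated controls.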

Escherichia coli [13] = experiment: Antimicrobial activity against tetracycline-resistant Escherichia coli U1 rapA mutant flow cell-generated 24 hrs biofilms using BacLight staining by CSLM; format: functional, organism-based; in short: as §3
Escherichia coli [14] = experiment: Antimicrobial activity against wild type Escherichia coli K-12 flow cell-generated 24 hrs biofilms at 350 ug/ml after 1 hr using BacLight staining by CSLM; format: functional; in short: as §6
Escherichia coli [15] = experiment: Antimicrobial activity against tetracycline-resistant Escherichia coli U1 rapA mutant grown as planktonic cells after 24 hrs by spectrophotometric method; format: functional; conditions: U1, 24 h; in short: as §5
Escherichia coli [16] = experiment: Antimicrobial activity against tetracycline-resistant Escherichia coli U1 rapA mutant grown as biofilms after 24 hrs by spectrophotometric method; format: functional; conditions: U1, 24 h; in short: as §5
Escherichia coli [17] = experiment: Antimicrobial activity against wild type Escherichia coli isolate AMG1 grown as biofilms after 24 hrs by spectrophotometric method; format: functional; conditions: AMG1, 24 h
In short: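 Triplicate microtiter wells held 100 and 200 μl LB, inoculated at OD600 0.06 and grown 24 h at 37°C without shaking. Liquid was replaced with LB containing penicillin G at 0–250 μg/ml, and growth was read by plate reader 24 h later. The biofilm contribution came from an equation correlating the two volumes' OD. MICadh is the concentration giving 50% growth reduction versus unexposed control.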

CCn1cc(C(=O)O)c(=O)c2cc(F)c(N3CCNCC3)cc21
Activity (Escherichia coli [1]): Active

O=C(N[C@H](CO)[C@H](O)c1ccc([N+](=O)[O-])cc1)C(Cl)Cl [CHLORAMPHENICOL]
Activity (Escherichia coli [2]): 40%

CC1(C)S[C@@H]2[C@H](NC(=O)Cc3ccccc3)C(=O)N2[C@H]1C(=O)O [PENICILLIN G]
Activity (Escherichia coli [3]): 55% | Activity (Escherichia coli [4]): 71% | Activity (Escherichia coli [5]): 71% | Activity (Escherichia coli [6]): 30% | Activity (Escherichia coli [7]): Active | MIC (Escherichia coli [8]): 50 µg/mL (≈ 150 µM) | Activity (Escherichia coli [9]): 35% | Activity (Escherichia coli [10]): Active | Activity (Escherichia coli [11]): 31% | Activity (Escherichia coli [12]): inactive | Activity (Escherichia coli [13]): Active | Activity (Escherichia coli [14]): 22% | MIC (Escherichia coli [15]): 50 µg/mL (≈ 150 µM) | MIC (Escherichia coli [16]): 125 µg/mL (≈ 374 µM) | MIC (Escherichia coli [17]): 250 µg/mL (≈ 748 µM)

GENTAMICIN
Activity (Escherichia coli [2]): 40%
